≈ marks a conversion by molar mass, not a printed value. Calls of active or inactive are those of the source. The rule behind the calls is not given here.
Legend:
Lacticaseibacillus casei [1] = experiment: Antibacterial activity against Lactobacillus casei ATCC 7469 assessed as growth inhibition; assay type: functional
[2] = target: T1, Thymidylate synthase (Lactobacillus casei) (UniProt P00469); experiment: Inhibition of Lactobacillus casei thymidylate synthase assessed as conversion of dUMP32 to dTP32PP at 6 X 10^-5 M after 30 mins relative to control; conditions: Lacticaseibacillus casei
T1 sequence (whole entry): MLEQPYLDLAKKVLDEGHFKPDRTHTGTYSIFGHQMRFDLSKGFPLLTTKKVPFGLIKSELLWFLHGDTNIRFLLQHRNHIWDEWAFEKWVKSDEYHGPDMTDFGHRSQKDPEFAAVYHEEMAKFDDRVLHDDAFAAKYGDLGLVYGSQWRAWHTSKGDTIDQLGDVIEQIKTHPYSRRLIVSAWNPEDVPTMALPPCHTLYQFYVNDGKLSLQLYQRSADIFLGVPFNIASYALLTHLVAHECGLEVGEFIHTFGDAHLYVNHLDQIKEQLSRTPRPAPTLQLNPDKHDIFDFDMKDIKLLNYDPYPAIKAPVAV

Lacticaseibacillus casei [3] = experiment: Inhibition of 5-[14C]methyltetrahydrofolate uptake in Lactobacillus casei at 4 X 10^-7 M relative to control; assay type: functional
Method in brief: (§1)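 Cells (1.0 × 10⁹, 1.0 mg dry weight) in 0.1 M potassium phosphate pH 6.5 with 1% glucose and […] (40000 cpm) 5-[¹⁴C]methyltetrahydrofolate, 1.0 mL total. Incubated 1 min at 37 °C, then stopped by membrane filtration with three ice-cold saline washes. Dried filters were scintillation counted. Uptake is compared with a control.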

Enterococcus faecium [4] = experiment: Antibacterial activity against methotrexate-resistant Streptococcus faecium assessed as growth inhibition up to 4 ug/ml; assay type: functional, organism-based
Pediococcus = experiment: Antimicrobial activity against Pediococcus cerevisiae ATCC 8081 assessed as growth inhibition; assay type: functional
Lacticaseibacillus casei [5] = experiment: Antibacterial activity against methotrexate-resistant Lactobacillus casei assessed as growth inhibition up to 4 ug/ml; assay type: functional, organism-based
Enterococcus faecium [6] = experiment: Antibacterial activity against Streptococcus faecium ATCC 8043 assessed as growth inhibition; assay type: functional
[7] = target: Dihydrofolate reductase (Lactobacillus casei) (UniProt P00381); experiment: Inhibition of Lactobacillus casei DHFR at 1 X 10^-4 M relative to control; conditions: Lacticaseibacillus casei
Dihydrofolate reductase (Lactobacillus casei), sequence (P00381 whole entry): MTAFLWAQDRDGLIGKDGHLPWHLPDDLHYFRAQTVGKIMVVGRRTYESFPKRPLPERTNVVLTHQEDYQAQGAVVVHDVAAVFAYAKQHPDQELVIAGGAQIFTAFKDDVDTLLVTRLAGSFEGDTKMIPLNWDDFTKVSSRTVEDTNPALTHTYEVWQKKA

Lacticaseibacillus casei [8] = experiment: Inhibition of 5-[14C]methyltetrahydrofolate uptake in Lactobacillus casei at 1.6 X 10^-6 M relative to control; assay type: functional; method in brief: as §1
[9] = target: T1, Thymidylate synthase (Lactobacillus casei); experiment: Inhibition of Lactobacillus casei thymidylate synthase assessed as conversion of dUMP32 to dTP32PP at 1 X 10^-4 M after 30 mins relative to control; conditions: Lacticaseibacillus casei
Lacticaseibacillus casei [10] = experiment: Inhibition of 5-[14C]methyltetrahydrofolate uptake in Lactobacillus casei at 1 X 10^-4 M relative to control; assay type: functional; method in brief: as §1
Lacticaseibacillus casei [11] = experiment: Inhibition of 5-[14C]methyltetrahydrofolate uptake in Lactobacillus casei at 1.5 X 10^-5 M relative to control; assay type: functional; method in brief: as §1
[12] = target: Dihydrofolate reductase (Lactobacillus casei) (UniProt P00381); experiment: Inhibition of Lactobacillus casei DHFR at 6.2 X 10^-5 M relative to control; conditions: Lacticaseibacillus casei

| inhibition [2] | inhibition [7] | inhibition [9] | SMILES | inhibition at 0.4 µM (Lacticaseibacillus casei [3]) | growth inhibition (GI) (Enterococcus faecium [4]) | growth inhibition (GI) (Pediococcus) | growth inhibition (GI) (Lacticaseibacillus casei [5]) | further results |
| --- | --- | --- | --- | --- | --- | --- | --- | --- |
|  | 17% | 0% | Cc1ccc(S(=O)(=O)N(Cc2ccc(C(=O)O)cc2)Cc2cnc3nc(N)nc(N)c3n2)cc1 |  |  |  |  | inhibition at 1.6 µM (Lacticaseibacillus casei [8]): 50% |
|  | 0% | 0% | COC(=O)c1ccc(CN(CC2=Nc3c(N)nc(N)nc3NC2)S(=O)(=O)c2ccc(C)cc2)cc1 |  |  |  |  | inhibition at 100 µM (Lacticaseibacillus casei [10]): 32% |
| 15% | 25% |  | Cc1ccc(S(=O)(=O)N(Cc2ccc(C(=O)O)cc2)Cc2cnc3nc(N)nc(O)c3n2)cc1 |  |  |  |  |  |
| 16% | 23% |  | COC(=O)c1ccc(CN(Cc2cnc3nc(N)nc(O)c3n2)S(=O)(=O)c2ccc(C)cc2)cc1 |  |  |  |  | inhibition at 15 µM (Lacticaseibacillus casei [11]): 50% |

| SMILES | inhibition [2] | inhibition [7] | inhibition [9] | inhibition at 0.4 µM (Lacticaseibacillus casei [3]) | growth inhibition (GI) (Enterococcus faecium [4]) | growth inhibition (GI) (Pediococcus) | growth inhibition (GI) (Lacticaseibacillus casei [5]) | further results |
| --- | --- | --- | --- | --- | --- | --- | --- | --- |
| Cc1ccc(S(=O)(=O)N(Cc2ccc(C(=O)N[C@@H](CCC(=O)O)C(=O)O)cc2)Cc2cnc3nc(N)nc(O)c3n2)cc1 | 12% | 32% |  | 50% | inactive | inactive | inactive | growth inhibition (GI) (Lacticaseibacillus casei [1]): inactive; growth inhibition (GI) (Enterococcus faecium [6]): inactive |
| Cc1ccc(S(=O)(=O)N(Cc2ccc(C(=O)N[C@@H](CCC(=O)O)C(=O)O)cc2)Cc2cnc3nc(N)nc(N)c3n2)cc1 |  |  | 20% | 50% | inactive | inactive | inactive | GI50 (Lacticaseibacillus casei [1]): 0.2 µg/mL (≈ 0.329 µM); GI50 (Enterococcus faecium [6]): 3.8 µg/mL (≈ 6.24 µM); inhibition [12]: 50% |
